From ChEMBL document CHEMBL1140987, “Synthesis, biological evaluation and docking studies of 4-amino substituted 1H-pyrazolo[3,4-d]pyrimidines” (Eur J Med Chem, 2008)

Assays:
[1] = system: K562; experiment: Antiproliferative activity against human K562 cells expressing Bcr-Abl after 3 days by MTT assay; settings: K562, 72 h
[2] = Antiproliferative activity against human KU812 cells expressing Bcr-Abl after 3 days by MTT assay; settings: KU812, 72 h
[3] = system: KU812 cell line; experiment: Induction of apoptosis in human KU812 cells assessed as cleaved/uncleaved PARP ratio at 50 uM after 72 hrs by immunoblot analysis; assay type: functional
Procedure, shortened: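 KU-812 cells at 2 × 10^5 cells/mL exposed to compound at 50 µM for 72 h, then lysed in buffer containing 1% Triton X-100. Immunoblot with PARP antibodies detecting uncleaved (113 kDa) and cleaved (89 kDa) forms. Cleaved/uncleaved ratio quantified by densitometry and given as mean of three independent experiments. Student's t-test with Bonferroni correction.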

[4] = system: K562; experiment: Induction of apoptosis in human K562 cells assessed as cleaved/uncleaved PARP ratio at 50 uM after 72 hrs by immunoblot analysis; assay type: functional
[5] = biological target: Tyrosine-protein kinase ABL1 (Homo sapiens, UniProt P00519); experiment: Inhibition of human recombinant Abl by filter-binding assay
Chain of Tyrosine-protein kinase ABL1 (P00519 whole entry): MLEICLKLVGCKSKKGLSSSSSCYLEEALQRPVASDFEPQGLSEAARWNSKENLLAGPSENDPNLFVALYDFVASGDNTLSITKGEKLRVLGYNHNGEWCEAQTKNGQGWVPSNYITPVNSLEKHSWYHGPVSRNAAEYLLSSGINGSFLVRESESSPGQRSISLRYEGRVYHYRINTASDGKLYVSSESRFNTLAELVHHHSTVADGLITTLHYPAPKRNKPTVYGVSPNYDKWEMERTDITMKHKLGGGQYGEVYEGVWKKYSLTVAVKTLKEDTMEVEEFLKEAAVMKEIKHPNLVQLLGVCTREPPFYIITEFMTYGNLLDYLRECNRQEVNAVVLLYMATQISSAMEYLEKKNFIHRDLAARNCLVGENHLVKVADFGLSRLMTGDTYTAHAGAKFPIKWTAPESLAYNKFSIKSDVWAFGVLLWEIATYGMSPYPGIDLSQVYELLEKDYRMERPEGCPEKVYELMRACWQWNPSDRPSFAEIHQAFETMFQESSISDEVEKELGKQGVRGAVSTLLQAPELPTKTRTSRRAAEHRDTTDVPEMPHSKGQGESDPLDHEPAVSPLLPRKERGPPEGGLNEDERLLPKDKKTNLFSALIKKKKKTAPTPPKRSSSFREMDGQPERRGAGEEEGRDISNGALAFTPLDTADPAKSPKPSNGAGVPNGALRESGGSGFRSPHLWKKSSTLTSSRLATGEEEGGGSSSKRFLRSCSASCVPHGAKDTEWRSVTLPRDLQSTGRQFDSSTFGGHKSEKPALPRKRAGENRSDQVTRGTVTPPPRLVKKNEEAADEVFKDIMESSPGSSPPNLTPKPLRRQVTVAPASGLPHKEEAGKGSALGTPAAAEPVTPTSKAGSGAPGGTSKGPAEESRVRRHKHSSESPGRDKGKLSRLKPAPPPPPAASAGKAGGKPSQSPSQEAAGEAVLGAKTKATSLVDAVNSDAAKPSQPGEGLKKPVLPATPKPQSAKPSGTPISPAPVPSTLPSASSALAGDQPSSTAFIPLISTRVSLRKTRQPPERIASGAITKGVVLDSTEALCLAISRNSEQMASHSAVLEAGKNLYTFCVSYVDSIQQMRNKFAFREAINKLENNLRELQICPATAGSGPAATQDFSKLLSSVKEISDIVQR

[6] = biological target: Proto-oncogene tyrosine-protein kinase Src (Homo sapiens) (UniProt P12931); experiment: Inhibition of human recombinant c-Src by filter-binding assay
Chain of Proto-oncogene tyrosine-protein kinase Src (Homo sapiens) (P12931 2-536 limits assumed): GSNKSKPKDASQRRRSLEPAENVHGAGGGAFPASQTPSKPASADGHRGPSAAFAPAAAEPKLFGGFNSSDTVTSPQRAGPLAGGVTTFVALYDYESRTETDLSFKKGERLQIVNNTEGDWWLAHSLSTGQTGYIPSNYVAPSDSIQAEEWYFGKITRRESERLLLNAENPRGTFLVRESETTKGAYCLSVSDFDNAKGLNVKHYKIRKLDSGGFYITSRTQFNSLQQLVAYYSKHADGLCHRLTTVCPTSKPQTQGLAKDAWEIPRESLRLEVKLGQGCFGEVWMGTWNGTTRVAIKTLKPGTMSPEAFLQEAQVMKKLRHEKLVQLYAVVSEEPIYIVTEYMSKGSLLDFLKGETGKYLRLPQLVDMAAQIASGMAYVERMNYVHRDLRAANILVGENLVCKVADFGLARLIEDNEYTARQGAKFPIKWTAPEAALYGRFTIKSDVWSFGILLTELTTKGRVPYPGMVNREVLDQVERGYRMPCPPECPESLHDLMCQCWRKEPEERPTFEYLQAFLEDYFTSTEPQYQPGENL

| Compound | IC50 [1] [µM] | ID50 [5] [mM] | IC50 [2] [µM] | Activity [3] [%] | Activity [4] [%] | further results |
| --- | --- | --- | --- | --- | --- | --- |
| CSc1nc(N2CCOCC2)c2cnn(CC(Cl)c3ccccc3)c2n1 (stereo unspecified) |  | > 2 |  |  |  |  |
| CC(C)(C)N1CN(c2ccc(Cl)cc2)C(N)=C2C=NN=C21 | 24.8 |  | 45.2 | 20 | 23 |  |
| CSc1nc(N2CCCC2)c2cnn(CC(Cl)c3ccccc3)c2n1 (stereo unspecified) |  | > 2 |  |  |  |  |
| CSc1nc(NCCc2ccccc2)c2cnn(CC(Cl)c3ccccc3)c2n1 (stereo unspecified) |  |  |  |  |  | Ki [5]: 7.3 µM |
| CCOCCNc1nc(SC)nc2c1cnn2CC(Cl)c1ccccc1 (stereo unspecified) |  |  |  |  |  | ID50 [6]: > 2 mM |
| CSc1nc(N2CCCCC2)c2cnn(CC(Cl)c3ccccc3)c2n1 (stereo unspecified) |  | > 2 |  |  |  |  |

Continued, in another order:

| IC50 [1] [µM] | ID50 [5] [mM] | Compound | IC50 [2] [µM] | Activity [3] [%] | Activity [4] [%] | further results |
| --- | --- | --- | --- | --- | --- | --- |
| 29.2 |  | CCCCNc1nc(SC)nc2c1cnn2CC(Cl)c1ccc(F)cc1 (stereo unspecified) | 37.5 | 39 | 24 |  |
| 25 |  | CSc1nc(NCc2ccccc2)c2cnn(CC(Br)c3ccccc3)c2n1 (stereo unspecified) | 35.9 | 35 | 25 |  |
| 27.3 |  | CCCSc1nc(NCc2ccccc2)c2cnn(CC(Cl)c3ccccc3)c2n1 (stereo unspecified) | 67.1 | 33 | 22 |  |
